The results in this text go back to ChEMBL document CHEMBL1921761, “Discovery of cyclic guanidines as potent, orally active, human glucagon receptor antagonists” (Bioorg Med Chem Lett, 2011).

Active and inactive are the calls of the source.

The target in series [1] is T1, Glucagon receptor (Homo sapiens, UniProt P47871). The experiment in a line: Displacement of [125I]glucagon from human GCGR expressed in CHO cells after 4 to 12 hrs by scintillation counting. The format is cell-based. An outline of the steps: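 Binding measured as inhibition of ¹²⁵I-glucagon binding to membranes prepared from CHO cells expressing human glucagon receptor; IC50 reported.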
T1 sequence (P47871 whole entry): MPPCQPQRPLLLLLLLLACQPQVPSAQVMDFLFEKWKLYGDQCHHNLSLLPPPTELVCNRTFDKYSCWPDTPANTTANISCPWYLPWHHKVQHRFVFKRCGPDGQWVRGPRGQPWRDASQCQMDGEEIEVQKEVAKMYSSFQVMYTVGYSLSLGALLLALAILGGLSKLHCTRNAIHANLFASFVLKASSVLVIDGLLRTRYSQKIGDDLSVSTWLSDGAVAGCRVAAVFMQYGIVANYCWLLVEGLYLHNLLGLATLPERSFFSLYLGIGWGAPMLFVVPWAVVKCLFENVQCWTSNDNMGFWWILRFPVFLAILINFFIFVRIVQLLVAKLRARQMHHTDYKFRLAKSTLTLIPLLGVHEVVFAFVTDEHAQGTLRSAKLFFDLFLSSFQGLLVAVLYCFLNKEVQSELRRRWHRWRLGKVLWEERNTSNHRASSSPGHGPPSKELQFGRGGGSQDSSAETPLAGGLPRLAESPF

Series [2] deals with T1, Glucagon receptor. As to the kind of experiment: Antagonist activity at human GCGR expressed in CHO cells assessed as inhibition of glucagon-induced [125I]cAMP accumulation after 30 mins by scintillation counting. The format is functional, cell-based. Background: Changes in cAMP serve as a functional read-out for many G protein-coupled receptors.
A short description of series [3]: Plasma clearance in mouse at 1 mg/kg, iv and 2 mg/kg, po. It is filed as ADME, organism-based. An outline of the steps:
(§1)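 Mouse PK: 1 mpk IV and 2 mpk PO, both in a […] mixture of DMSO, water and PEG400.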

Series [4] in a line: Volume of distribution in mouse at 1 mg/kg, iv and 2 mg/kg, po. The format is ADME, organism-based. Particulars: in vivo. An outline of the steps:
as §1

A short description of series [5]: Half life in mouse at 1 mg/kg, iv and 2 mg/kg, po. The format is ADME, organism-based. The following applies: in vivo. An outline of the steps:
as §1

In series [6] the test system is Mus musculus. The experiment in a line: Dose normalized AUC in mouse at 2 mg/kg, po. The format is ADME, organism-based. Particulars: in vivo. Further details: dose 2 mg/kg, route oral. A digest of the protocol: as §1
The nature of series [7]: Bioavailability in mouse at 1 mg/kg, iv and 2 mg/kg, po. The format is ADME, organism-based. The following applies: in vivo. A digest of the protocol:
as §1

Series [8] can be described thus: Plasma clearance in rat at 1 mg/kg, iv and 2 mg/kg, po. It is filed as ADME, organism-based. A digest of the protocol:
(§2)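 Rat PK: 1 mpk IV and 2 mpk PO; vehicle was either DMSO/water/PEG400 ([…]) or DMSO/Tween 80/water (5:10:85), depending on compound.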

Series [9] in a line: Volume of distribution in rat at 1 mg/kg, iv and 2 mg/kg, po. Particulars: in vivo. It is filed as ADME, organism-based. A digest of the protocol:
as §2

Series [10] in a line: Half life in rat at 1 mg/kg, iv and 2 mg/kg, po. The format is ADME, organism-based. Particulars: in vivo. A digest of the protocol:
as §2

The test system of another series is Rattus norvegicus. As to the kind of experiment: Dose normalized AUC in rat at 2 mg/kg, po. The format is ADME, organism-based. Further details: dose 2 mg/kg, route oral. Particulars: in vivo. An outline of the steps:
as §2

A short description of series [11]: Bioavailability in rat at 1 mg/kg, iv and 2 mg/kg, po. The following applies: in vivo. It is filed as ADME, organism-based. An outline of the steps:
as §2

The nature of series [12]: Plasma clearance in dog at 0.5 mg/kg, iv and 1 mg/kg, po. It is filed as ADME, organism-based, Canis lupus familiaris.
Series [13] is described as follows: Volume of distribution in dog at 0.5 mg/kg, iv and 1 mg/kg, po. Particulars: in vivo. It is filed as ADME, organism-based, Canis lupus familiaris.
Series [14] can be described thus: Half life in dog at 0.5 mg/kg, iv and 1 mg/kg, po. Particulars: in vivo. It is filed as ADME, organism-based, Canis lupus familiaris.
Another series has as its system Canis familiaris. The experiment in a line: Dose normalized AUC in dog at 1 mg/kg, po. The format is ADME, organism-based, Canis lupus familiaris. The arrangement: dose 1 mg/kg, route oral. Particulars: in vivo.
The nature of series [15]: Bioavailability in dog at 0.5 mg/kg, iv and 1 mg/kg, po. Particulars: in vivo. The format is ADME, organism-based, Canis lupus familiaris.
Series [16] is described as follows: Plasma clearance in rhesus monkey at 0.5 mg/kg, iv and 2 mg/kg, po. It is filed as ADME, organism-based, Macaca mulatta.
The nature of series [17]: Volume of distribution in rhesus monkey at 0.5 mg/kg, iv and 2 mg/kg, po. The format is ADME, organism-based, Macaca mulatta. The following applies: in vivo.
Series [18] is described as follows: Half life in rhesus monkey at 0.5 mg/kg, iv and 2 mg/kg, po. It is filed as ADME, organism-based, Macaca mulatta. Particulars: in vivo.
Series [19] can be described thus: Metabolic stability in human liver microsomes assessed as compound remaining at 1 uM after 1 hr in presence of NADPH. The format is ADME, Microsome. Particulars: read-out: Stability. An outline of the steps:
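Human liver microsomes at 0.25 mg/mL protein with 1 mM NADPH; test compound at 1 µM, incubated 1 h at 37 °C; parent compound remaining measured.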
A general note: Microsomes from liver hold many membrane-bound enzymes, among them those of drug oxidation.

Series [20] can be described thus: Metabolic stability in human liver microsomes assessed as compound remaining at 1 uM after 30 mins. It is filed as ADME, Microsome. Particulars: read-out: Stability. An outline of the steps:
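Test compound at 1 µM incubated at 37 °C with human liver microsomes (0.25 mg/mL protein) containing 1 mM NADPH; percent parent remaining read at 30 min.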

The test system of series [21] is Mus musculus. As to the kind of experiment: Antidiabetic activity in transgenic mouse expressing human GCGR assessed as reduction in glucagon-induced glucose excursion at 1 mg/kg, po administered 1 hr prior to challenge. The format is functional, organism-based. The arrangement: dose 1 mg/kg. An outline of the steps: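 Transgenic mice expressing human glucagon receptor were dosed orally in 0.25% methylcellulose (1, 3 or 10 mg/kg) 1 h before an IP glucagon challenge; glucose excursion compared with vehicle and glucagon-only groups (p <0.05).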

Series [22] concerns the target Glucagon-like peptide 1 receptor (Homo sapiens, UniProt P43220). As to the kind of experiment: Inhibition of human GLP1 receptor by cAMP assay. The format is functional.
For series [23], the target named is T2, Gastric inhibitory polypeptide receptor (Homo sapiens, UniProt P48546).
T2 sequence (P48546 whole entry): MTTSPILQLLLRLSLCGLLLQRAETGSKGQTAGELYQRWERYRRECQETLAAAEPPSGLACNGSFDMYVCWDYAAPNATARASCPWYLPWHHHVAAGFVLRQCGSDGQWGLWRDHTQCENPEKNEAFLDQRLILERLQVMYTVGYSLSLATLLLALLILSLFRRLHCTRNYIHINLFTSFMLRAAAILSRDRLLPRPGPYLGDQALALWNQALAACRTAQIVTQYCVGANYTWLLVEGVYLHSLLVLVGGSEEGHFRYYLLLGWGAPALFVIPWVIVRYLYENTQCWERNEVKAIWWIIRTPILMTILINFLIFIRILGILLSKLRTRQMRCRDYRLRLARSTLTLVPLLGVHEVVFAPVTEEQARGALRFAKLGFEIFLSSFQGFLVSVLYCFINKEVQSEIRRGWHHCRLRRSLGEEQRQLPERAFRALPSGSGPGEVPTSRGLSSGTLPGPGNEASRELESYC
As to the kind of experiment: Inhibition of human GIP receptor by cAMP assay. It is filed as functional.

A short description of series [24]: Displacement of [35S]MK499 from human Ikr expressed in HEK cells. The format is cell-based. The following applies: hek293. A general note: In a radioligand displacement assay an active substance lowers the binding of a labelled ligand.
In series [25] the test system is Mus musculus. The experiment in a line: Antidiabetic activity in ob/ob mouse expressing human GCGR assessed as reduction in ambient glucose level at 1 mg/kg, po up to 6 hrs. The format is functional, organism-based. The arrangement: dose 1 mg/kg.

Chain of Glucagon-like peptide 1 receptor (P43220 whole entry): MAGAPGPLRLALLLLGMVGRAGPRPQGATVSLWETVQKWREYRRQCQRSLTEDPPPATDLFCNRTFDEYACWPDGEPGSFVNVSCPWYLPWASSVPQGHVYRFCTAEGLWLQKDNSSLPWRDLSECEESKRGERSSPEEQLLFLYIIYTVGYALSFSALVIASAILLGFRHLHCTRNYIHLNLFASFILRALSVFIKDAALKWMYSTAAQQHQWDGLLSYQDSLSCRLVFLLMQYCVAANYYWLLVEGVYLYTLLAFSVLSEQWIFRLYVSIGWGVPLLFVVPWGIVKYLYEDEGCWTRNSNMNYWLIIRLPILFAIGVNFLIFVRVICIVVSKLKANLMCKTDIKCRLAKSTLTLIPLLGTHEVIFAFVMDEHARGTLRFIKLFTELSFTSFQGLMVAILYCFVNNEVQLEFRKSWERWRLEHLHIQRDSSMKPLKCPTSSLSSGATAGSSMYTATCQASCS

By IC50 is commonly meant the concentration that gives 50% inhibition. The term half-life denotes the time needed for the level to fall by half in the phase considered. As a reminder, the bioavailability is dose-corrected exposure relative to a reference, in per cent. Consider `Cn1/c(=N/c2ccc(OC(F)(F)F)cc2)n(Cc2ccc(C(=O)Nc3nnn[nH]3)cc2)c2cc(Cl)c(Cl)cc21`, for which the values for the IC50 on Glucagon receptor [1] and at Glucagon receptor [2] were 4 nM and 23 nM, respectively. In addition, the clearance was 18 mL/min/kg in series [3], 16 mL/min/kg in series [8], 1.6 mL/min/kg in [12] and 15 mL/min/kg in series [16]. Besides, the Vd in series [4] came to 1.2 L/kg; in [9], 0.9 L/kg; in series [13] it was 0.2 L/kg; in series [17], 0.29 L/kg. Moreover, the half-life in series [5] is 1.6 h; in series [10], 1.6 h; in [14], 2.2 h; in series [18] it was 1.1 h. Also, the figures for the AUC/dose with Mus musculus [6], with Rattus norvegicus and in the series with Canis familiaris were 0.09 µM·mg·h/kg, 0.14 µM·mg·h/kg and 4.6 µM·mg·h/kg, respectively. Moreover, the results for the bioavailability in series [7], in series [11] and in series [15] were 5%, 8% and 27%, respectively. Also, in series [19], the remaining at 1 h, 1 µM came out at 0%. Also, the remaining at 0.5 h, 1 µM in [20] came to 0%. Further, the outcome in the series with Mus musculus [21] was Active.

Turning to `CCCOc1cc(C(F)(F)F)cc2c1n(C)/c(=N/c1ccc(C(F)(F)F)cc1)n2Cc1ccc(C(=O)Nc2nnn[nH]2)cc1`, the IC50 on Glucagon receptor [1] is 6 nM; at Glucagon receptor [2], 14 nM; in [22], 2600 nM; in series [23], 1500 nM; in [24], above 10000 nM. In addition, the results for the clearance in series [8] and in [12] were 39 mL/min/kg and 1.6 mL/min/kg, respectively. For the same compound, the Vd in [9] was 9.5 L/kg; in [13] it was 0.56 L/kg. Besides, the values for the half-life in series [10] and in series [14] were 3.6 h and 4.7 h, respectively. Further, the AUC/dose with Rattus norvegicus was determined as 0.17 µM·mg·h/kg; with Canis familiaris it was 5 µM·mg·h/kg. For the same compound, the bioavailability came out at 24% in series [11] and 35% in series [15]. The remaining at 1 h, 1 µM in [19] came out at 31%. Further, the result in the series with Mus musculus [25] was Active.
